In ChEMBL document CHEMBL1141450, “Anthraquinones with quinone reductase-inducing activity and benzophenones from Morinda citrifolia (noni) roots” (J Nat Prod, 2007):
pIC50: −log10 of the molar value.

System: Hepa lclc7
Assay: Induction of mouse quinone reductase in mouse Hepa lclc7 cells assessed as concentration required to double enzyme activity
Assay type: cell-based
How it was run: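 Quinone reductase induction assay in Hepa 1c1c7 murine hepatoma cells (ATCC CRL-2026), with isoliquiritigenin as the positive control. CD is the concentration needed to double QR activity.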
Compound O=C1c2ccccc2C(=O)c2c1ccc(O)c2O [ATHRAQUINONES A] has an Activity of 12 µM.
For Cc1c(O)cc2c(c1O)C(=O)c1ccc(O)cc1C2=O, the Activity was 0.56 µM.
With O=C(/C=C/c1ccc(O)cc1)c1ccc(O)cc1O [ISOLIQUIRITIGENIN] the Activity was 4.3 µM.
Work on O=C1c2ccccc2C(=O)c2cc(CO)c(O)cc21 yielded an Activity of 0.94 µM.
Cc1c(O)cc2c(c1O)C(=O)c1ccccc1C2=O [Rubiadin] showed an Activity of 8.1 µM.
COc1c(O)cc2c(c1O)C(=O)c1ccc(O)cc1C2=O showed an Activity of 0.009 µM.

System: not listed separately
Assay: Cytotoxicity against mouse Hepa lclc7 cells
Assay type: cell-based
How it was run: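 Hepa 1c1c7 murine hepatoma cells (ATCC CRL-2026) were tested in the QR induction assay format. IC50 is the concentration inhibiting cell growth by 50%.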
O=C1c2ccccc2C(=O)c2c1ccc(O)c2O [ATHRAQUINONES A] showed a pIC50 of 4.21.
Cc1c(O)cc2c(c1O)C(=O)c1ccc(O)cc1C2=O showed a pIC50 of 4.33.
For O=C(/C=C/c1ccc(O)cc1)c1ccc(O)cc1O [ISOLIQUIRITIGENIN], the pIC50 was 4.41.
Compound O=C1c2ccccc2C(=O)c2cc(CO)c(O)cc21 has a pIC50 of under 4.11.
Work on Cc1c(O)cc2c(c1O)C(=O)c1ccccc1C2=O [Rubiadin] yielded a pIC50 of under 4.13.

System: not listed separately
Assay: Cytotoxicity against mouse Hepa lclc7 cells at 20 ug/mL
Assay type: cell-based
In the case of COc1c(O)cc2c(c1O)C(=O)c1ccc(O)cc1C2=O, the Activity was “Non-toxic”.

System: not listed separately
Assay: Chemoprevention index, ratio of IC50 for mouse Hepa lclc7 cells to activity against mouse quinone reductase
Assay type: functional
How it was run: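 Chemoprevention index is calculated as IC50 divided by CD. IC50 is the concentration giving 50% growth inhibition of Hepa 1c1c7 cells. CD is the concentration doubling quinone reductase activity in the same cells. Isoliquiritigenin is the positive control.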
With O=C1c2ccccc2C(=O)c2c1ccc(O)c2O [ATHRAQUINONES A] the Ratio was 5.1.
Work on Cc1c(O)cc2c(c1O)C(=O)c1ccc(O)cc1C2=O yielded a Ratio of 85.
Work on O=C(/C=C/c1ccc(O)cc1)c1ccc(O)cc1O [ISOLIQUIRITIGENIN] yielded a Ratio of 9.2.
O=C1c2ccccc2C(=O)c2cc(CO)c(O)cc21 showed a Ratio of over 83.
Work on Cc1c(O)cc2c(c1O)C(=O)c1ccccc1C2=O [Rubiadin] yielded a Ratio of over 9.
